The text below walks through data of ChEMBL document CHEMBL1128398, “Structure-activity relationship of alpha-galactosylceramides against B16-bearing mice” (1995).

The structures appear in SMILES notation.

The species named for test [1] is Mus musculus. In words: Lymphocyte Proliferation Stimulatory effect on mouse spleen cell at a concentration of 10 ng/mL. In kind it is functional. An outline of the steps: (§1)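 BALB/c spleen cells (2 × 10^5 cells/well, no stimulator cells) were cultured in 10% FCS RPMI 1640 with compound at 37 °C in 5% CO2 for 2–3 days. A 6 h [3H]TdR pulse followed, and uptake was counted by liquid scintillation. Run in triplicate.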

The species entered for test [2] is Mus musculus. Put plainly: Lymphocyte Proliferation Stimulatory effect on mouse spleen cell at a concentration of 100n g/mL. The format is functional. The essentials: as §1
Test [3] is filed under the species Mus musculus. Put plainly: Lymphocyte Proliferation Stimulatory effect on allogenic MLR at a concentration of 1 ng/mL. The format is functional. An outline of the steps: (§2)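 Responders were BALB/c spleen cells and stimulators were C57BL/6 spleen cells pretreated with MMC (50 μg/mL, 30 min). Both were plated at 1 × 10^5 cells in 10% FCS RPMI 1640, with compounds added at plating. Culture was at 37 °C in 5% CO2 for 2–3 days, then a 6 h [3H]TdR pulse with scintillation counting. Run in triplicate.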

The species entered for test [4] is Mus musculus. Put plainly: Lymphocyte Proliferation Stimulatory effect on mouse spleen cell at a concentration of 1 ng/mL. In kind it is functional. An outline of the steps: as §1
The species named for test [5] is Mus musculus. Put plainly: Lymphocyte Proliferation Stimulatory effect on allogenic MLR at a concentration of 100n g/mL. The format is functional. The essentials: as §2
The species named for test [6] is Mus musculus. In words: Lymphocyte Proliferation Stimulatory effect on allogenic MLR at a concentration of 10 ng/mL. In kind it is functional. An outline of the steps: as §2
Test [7] deals with B16. Put plainly: Tumor Growth Inhibitory effect (TGIR) on mice subcutaneously inoculated with B16 cells (compound alone (single)). In kind it is functional, Mus musculus. Details: concentration or dose not given beside the values. The essentials:
(§3)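 Groups of six female BDF1 mice received B16 melanoma (1 × 10^6 cells/mouse) s.c. on day 0. AGL analogues were given i.v. at 100 μg/kg on days 1, 5 and 9, and MMC at 5 mg/kg i.p. on day 1; controls were untreated. Tumor volume (length × width × height/2, by callipers) was read on days 8, 12, 16 and 20. TGIR = [1 − mean test volume/mean control volume] × 100, and the maximum value is reported.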

For test [8], the system named is B16. In words: Tumor Growth Inhibitory effect (TGIR) on mice subcutaneously inoculated with B16 cells (chemotherapeutic agent, mitomycin C (MMC)). In kind it is functional, Mus musculus. Further details: concentration or dose not given beside the values. The essentials: as §3
For test [9], the species on record is Mus musculus. Put plainly: Lymphocyte Proliferation Stimulatory effect was tested on mouse spleen cells and evaluated for at 6 h [3H]TdR (tritium-thymidine) pulse and uptake into cells at 1 ng/mL. In kind it is functional. The essentials: as §1
For test [10], the species on record is Mus musculus. In words: Lymphocyte Proliferation Stimulatory effect was tested on mouse spleen cells and evaluated for at 6 h [3H]TdR (tritium-thymidine) pulse and uptake into cells at 100 ng/mL. The format is functional. The essentials: as §1
Test [11] has as its system B16. Put plainly: Tumor Growth Inhibitory effect (TGIR) on mice subcutaneously inoculated with B16 cells (compound plus MMC). In kind it is functional, Mus musculus. Further details: concentration or dose not given beside the values. An outline of the steps: as §3
Test [12] is filed under the species Mus musculus. In words: Lymphocyte Proliferation Stimulatory effect was tested on mouse spleen cells and evaluated for at 6 h [3H]TdR (tritium-thymidine) pulse and uptake into cells at 10 ng/mL. In kind it is functional. The essentials: as §1
The species named for test [13] is Homo sapiens. In words: Lymphocyte Proliferation Stimulatory effect on human umbilical cord blood at 1 ng/mL and measured for [3H]TdR (tritium-thymidine) uptake (percent of control). In kind it is functional. An outline of the steps:
(§4)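 Mononuclear cells were isolated from human peripheral blood or umbilical cord blood and plated at 1 × 10^5 cells/well in RPMI 1640 with 10% autologous plasma, with compound. After 4 days of incubation, a 6 h [3H]TdR pulse was given and uptake was counted by scintillation. Run in triplicate.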

Test [14] is filed under the species Homo sapiens. Put plainly: Lymphocyte Proliferation Stimulatory effect on human umbilical cord blood at 10 ng/mL and measured for [3H]TdR (tritium-thymidine) uptake (percent of control). The format is functional. An outline of the steps:
as §4

Test [15] is filed under the species Homo sapiens. Put plainly: Lymphocyte Proliferation Stimulatory effect on human umbilical cord blood at 100 ng/mL and measured for [3H]TdR (tritium-thymidine) uptake (percent of control). In kind it is functional. An outline of the steps: as §4

Take `CCCCCCCCCCCCCCCCCCCCCC[C@@H](O)C(=O)N[C@@H](CO[C@H]1O[C@@H](CO)[C@H](O)[C@H](O)[C@@H]1O)[C@H](O)[C@H](O)CCCCCCCCCCCC(C)C` (stereo in doubt; form 2): the “[3H] TdR uptake” value in [1] was determined as 19985 c.p.m; in test [2] it was 24264 c.p.m; in test [3] it was 36022 c.p.m; in test [4], 8230 c.p.m; in test [5], 32240 c.p.m; in [6], 36713 c.p.m.
`CCCCCCCCCCCCCCCCCCCCCCCC(=O)N[C@@H](CO[C@H]1O[C@@H](CO)[C@H](O)[C@H](O)[C@@H]1O)[C@H](O)[C@H](O)CCCCCCCCCCCCCC`: the Control in [7] worked out at 65%; in test [9] it was 198%; in [10], 790%; in test [11], 90.8%; in test [12], 642%. Further, the “Tumor growth inhibition ratio (max TGIR)” value in test [8] was 64.8%.
Turning to `CCCCCCCCCCCCCCCCCC(=O)N[C@@H](CO[C@H]1O[C@@H](CO)[C@H](O)[C@H](O)[C@@H]1O)[C@H](O)CCCCCCCCCCCCCCC`, the Control in test [7] came out at 78.1%; in test [9], 155%; in [10] it was 645%; in [11], 80.3%; in [12] it was 383%. Further, the “Tumor growth inhibition ratio (max TGIR)” value in test [8] was 64.1%.
As for `CCCCCCCCCCCCCCCCCCCCCC[C@@H](O)C(=O)N[C@@H](CO[C@H]1O[C@@H](CO)[C@H](O)[C@H](O)[C@@H]1O)[C@H](O)[C@H](O)CCCCCCCCCCCCCC`, the Control amounted to 57.9% in test [7]; 1060% in test [9]; 1552% in test [10]; 91.9% in [11]; 1405% in [12]. Further, in test [8], the “Tumor growth inhibition ratio (max TGIR)” value is 64%.
Regarding `CCCCCCCCCCCCCCCCCCCCCC(=O)N[C@@H](CO[C@H]1O[C@@H](CO)[C@H](O)[C@H](O)[C@@H]1O)[C@H](O)CCCCCCCCCCCCCCC`, the Control is recorded as 56.9% in test [7]; 378% in test [9]; 875% in test [10]; 85% in [11]; 992% in test [12]. Moreover, the “Tumor growth inhibition ratio (max TGIR)” value in test [8] was 39.4%.
Take `CCCCCCCCCCCCCCCCCCCCCC[C@@H](O)C(=O)N[C@@H](CO[C@H]1O[C@@H](CO)[C@H](O)[C@H](O)[C@@H]1O)[C@H](O)[C@H](O)CCCCCCCCCCCC(C)C` (stereo in doubt; form 1): the “[3H] TdR uptake” value is recorded as 20746 c.p.m in test [1]; 23968 c.p.m in test [2]; 29143 c.p.m in test [3]; 7935 c.p.m in test [4]; 31219 c.p.m in test [5]; 38668 c.p.m in test [6]. In addition, the Control in test [7] was found to be 86.8%; in test [9], 282%; in [10], 879%; in test [11] it was 94.6%; in [12], 524%. The “Tumor growth inhibition ratio (max TGIR)” value in test [8] was determined as 61.5%.
For `CCCCCCCCCCCCCCCCCCCCCCCC(=O)N[C@@H](CO[C@H]1O[C@@H](CO)[C@H](O)[C@H](O)[C@@H]1O)[C@H](O)CCCCCCCCCCCCCCC`, the Control in [7] came to 68.9%; in test [9] it was 1115%; in test [10], 1494%; in test [11], 99.1%; in [12] it was 1432%. The “Tumor growth inhibition ratio (max TGIR)” value in [8] is 64%.
Regarding `CCCCCCCCCCCCCCCCCCCCCC[C@@H](O)C(=O)N[C@@H](CO[C@H]1O[C@@H](CO)[C@H](O)[C@H](O)[C@@H]1O)[C@H](O)[C@H](O)CCCCCCCCCCC`, the Control in test [7] is 94.1%; in test [9], 330%; in [10], 838%; in test [11] it was 77.4%; in [12], 676%. Moreover, the “Tumor growth inhibition ratio (max TGIR)” value in test [8] turned out to be 46.5%.
Take `CCCCCCCCCCCCCCCCCCCCCCCC[C@@H](O)C(=O)N[C@@H](CO[C@H]1O[C@@H](CO)[C@H](O)[C@H](O)[C@@H]1O)[C@H](O)[C@H](O)CCCCCCCCCCCCCCCC`: the Control in test [7] stood at 92.8%; in test [9], 153%; in test [10] it was 481%; in [11], 94.3%; in [12], 482%. Also, the “Tumor growth inhibition ratio (max TGIR)” value in test [8] turned out to be 87.3%.
On to `CCCCCCCCCCCCCCC[C@@H](O)[C@H](CO[C@H]1O[C@@H](CO)[C@H](O)[C@H](O)[C@@H]1O)NC(=O)CCCCCCCCCCCCC`, for which the Control in test [7] is 54.2%; in test [9] it was 249%; in test [10], 1664%; in test [11], 84.4%; in [12], 1010%. The “Tumor growth inhibition ratio (max TGIR)” value in test [8] is recorded as 64.1%.
On to `CCCCCCCCCCCCCCCCCCCCCCCC[C@@H](O)C(=O)N[C@@H](CO[C@H]1O[C@@H](CO)[C@H](O)[C@H](O)[C@@H]1O)[C@H](O)CCCCCCCCCCCCCCC`, for which the figures for the Control in test [13], in test [14] and in test [15] were 210%, 238% and 362%, respectively.
Regarding `CCCCCCCCCCCCCCCCCCCCCC[C@@H](O)C(=O)N[C@@H](CO[C@H]1O[C@@H](CO)[C@H](O)[C@H](O)[C@@H]1O)[C@H](O)[C@H](O)CCCCCCCCCCCCC`, the Control came out at 82.4% in test [7]; 520% in test [9]; 1202% in test [10]; 90.6% in test [11]; 1491% in [12]. Further, the “Tumor growth inhibition ratio (max TGIR)” value in test [8] is on record as 61.5%.
As to `CCCCCCCCCCCCCCCCCCCCCC[C@@H](O)C(=O)N[C@@H](CO[C@H]1O[C@@H](CO)[C@H](O)[C@H](O)[C@@H]1O)[C@H](O)[C@H](O)CCCCCCC`, the Control was determined as 46.2% in [7]; 196% in [9]; 936% in test [10]; 85.1% in test [11]; 541% in test [12]. Also, the “Tumor growth inhibition ratio (max TGIR)” value in test [8] is 46.5%.
`CCCCCCCCCCCCCCCCCCCCCCCC[C@@H](O)C(=O)N[C@@H](CO[C@H]1O[C@@H](CO)[C@H](O)[C@H](O)[C@@H]1O)[C@H](O)[C@H](O)CCCCCCCCCCCCCCC`: the Control is 72.3% in test [7]; 221% in test [9]; 673% in test [10]; 97.1% in test [11]; 488% in [12]. In test [8], the “Tumor growth inhibition ratio (max TGIR)” value was determined as 87.3%.
Regarding `CCCCCCCCCCCCCCCCCCCCCCCC(=O)N[C@H](CCCCCCCCCCCCCCCC)CO[C@H]1O[C@@H](CO)[C@H](O)[C@H](O)[C@@H]1O`, the Control is 40.7% in test [7]; 90% in test [9]; 147% in test [10]; 91.4% in test [11]; 100% in test [12]. The “Tumor growth inhibition ratio (max TGIR)” value in test [8] turned out to be 80%.
Take `CCCCCCCCCCCCCCCCCCCCCC[C@@H](O)C(=O)N[C@@H](CO[C@H]1O[C@@H](CO)[C@H](O)[C@H](O)[C@@H]1O)[C@H](O)CCCCCCCCCCCCCCC`: the Control was 81.3% in [7]; 397% in test [9]; 872% in test [10]; 98.5% in [11]; 898% in test [12]. The “Tumor growth inhibition ratio (max TGIR)” value in test [8] was found to be 70.7%.
For the compound `CCCCCCCCCCCCCCCCCCCC(=O)N[C@@H](CO[C@H]1O[C@@H](CO)[C@H](O)[C@H](O)[C@@H]1O)[C@H](O)CCCCCCCCCCCCCCC`, the Control worked out at 53.1% in test [7]; 177% in test [9]; 1009% in [10]; 90.4% in test [11]; 791% in test [12]. The “Tumor growth inhibition ratio (max TGIR)” value in test [8] amounted to 39.4%.
